# Test results: ChEMBL document CHEMBL1147872, “Syntheses of new tetrasubstituted thiophenes as novel anti-inflammatory agents” (Eur J Med Chem, 2007)
# What was measured:
# Assay type in all cases: functional
# [1] = Antioxidant activity assessed as nitric oxide radical scavenging activity at 0.1 ug/ml after 150 mins
# Procedure, shortened: (§1)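 Sodium nitroprusside (10 mmol) in PBS at physiological pH was incubated with sample at 25 °C for 150 min in a 3 ml reaction. Aliquots taken every 30 min were mixed 1:1 with Griess reagent (1% sulphanilamide, 0.1% naphthylethylenediamine in 2% H3PO4), and absorbance was read at 546 nm. Runs were done in triplicate, and % scavenging was calculated against the blank.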
# [2] = Antioxidant activity assessed as nitric oxide radical scavenging activity at 0.2 ug/ml after 150 mins; procedure, shortened: as §1
# [3] = Antioxidant activity assessed as nitric oxide radical scavenging activity at 0.4 ug/ml after 150 mins; procedure, shortened: as §1
# [4] = Antioxidant activity assessed as nitric oxide radical scavenging activity at 0.6 ug/ml after 150 mins; procedure, shortened: as §1
# [5] = Antioxidant activity assessed as nitric oxide radical scavenging activity at 0.8 ug/ml after 150 mins; procedure, shortened: as §1
# [6] = Antioxidant activity assessed as nitric oxide radical scavenging activity at 1.0 ug/ml after 150 mins; procedure, shortened: as §1
# [7] = Antioxidant activity assessed as nitric oxide radical scavenging activity at 1.2 ug/ml after 150 mins; procedure, shortened: as §1
# [8] = Inhibition of nitric oxide radical scavenging activity; procedure, shortened: as §1
# Rattus norvegicus = assay: Antiinflammatory activity in Albino rat assessed as protection against carrageenan-induced hind paw oedema at 100 mg/kg, po after 3 hrs
# Procedure, shortened: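 Rats (150–250 g, either sex) were fasted 18 h and grouped in sixes. Compounds or standards were given orally as a suspension in 5% DMSO. After 1 h, 0.1 ml of 1% carrageenin was injected subplantar into the right hind paw. Paw volume was read by mercury plethysmometer at once and at 3 h. % protection = 100(1−Vt/Vc) versus vehicle.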
SMILES,Activity [1] [%],Activity [2] [%],Activity [3] [%],Activity [4] [%],Activity [5] [%],Activity [6] [%],Activity [7] [%],IC50 [8] [µg/mL],Activity (Rattus norvegicus) [%]
O=C1O[C@H]([C@@H](O)CO)C(O)=C1O [ASCORBIC ACID],2.98,11.5,29.5,39.3,41.6,58.3,70.2,0.52,
Cc1cccc(Nc2ccccc2C(=O)O)c1C [MEFENAMIC ACID],,,,,,,,,39
